The source made the active and inactive calls. The rule behind the calls is not given here.
Columns and labels:
Plasmodium falciparum [1] = assay: Antiplasmodial activity against chloroquine-resistant Plasmodium falciparum W2 infected in red blood cells after 72 hrs by parasitic LDH assay; assay type: functional, organism-based; details: W2, 72 h
Vero [2] = assay: Cytotoxicity against african green monkey Vero cells after 48 hrs by neutral red assay; assay type: cell-based; details: chlorocebus sabaeus
Outline: (§1)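 Mammalian cell cytotoxicity was measured as IC50 in Vero (monkey kidney fibroblasts), LLC-PK11 (pig kidney epithelial) and HepG2 (human hepatoma) cells. The highest concentration tested was 60 μM. Values are the mean of two independent experiments ± SD.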

HepG2 [3] = assay: Cytotoxicity against human HepG2 cells after 48 hrs by neutral red assay; assay type: cell-based; details: HepG2, 48 h; outline: as §1
Plasmodium falciparum [4] = assay: Antiplasmodial activity against chloroquine-sensitive Plasmodium falciparum D6 infected in red blood cells after 72 hrs by parasitic LDH assay; assay type: functional, organism-based; details: D6, 72 h
[5] = Cytotoxicity against pig LLC-PK11 cells after 48 hrs by neutral red assay; assay type: cell-based; details: Sus scrofa, LLC-PK11, 48 h; outline: as §1
[6] = Selectivity index, ratio of IC50 for african green monkey Vero cells to IC50 for chloroquine-resistant Plasmodium falciparum W2; assay type: toxicity, cell-based; details: read-out: Ratio IC50
Outline: (§2)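 SI is the IC50 for cytotoxicity to Vero cells (monkey kidney fibroblasts) divided by the antimalarial IC50 against the named P. falciparum clone. Cytotoxicity was tested up to 60 μM.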

[7] = Selectivity index, ratio of IC50 for african green monkey Vero cells to IC50 for chloroquine-sensitive Plasmodium falciparum D6; assay type: toxicity, cell-based; details: read-out: Ratio IC50; outline: as §2
Plasmodium falciparum [8] = assay: Ratio of chloroquine IC50 to compound IC50 for chloroquine-resistant Plasmodium falciparum W2; assay type: functional
HepG2 [9] = assay: Cytotoxicity against human HepG2 cells up to 60 uM after 48 hrs by neutral red assay; assay type: cell-based; details: hepg2, 48 h; outline: as §1
Vero [10] = assay: Cytotoxicity against african green monkey Vero cells up to 60 uM after 48 hrs by neutral red assay; assay type: cell-based; details: chlorocebus sabaeus; outline: as §1
[11] = Cytotoxicity against pig LLC-PK11 cells up to 60 uM after 48 hrs by neutral red assay; assay type: cell-based, Sus scrofa; details: llc-pk11, 48 h; outline: as §1
Plasmodium berghei [12] = assay: Antimalarial activity against Plasmodium berghei infected in mouse assessed as suppression in parasitemia at 30 mg/kg, po administered QD for 3 days measured on day 7 relative to control; assay type: functional
Outline: (§3)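 P. berghei-infected mice, 5 per group, dosed by oral gavage once daily on days 0, 1 and 2 postinfection, with a vehicle control arm. Mice were followed to day 28 postinfection for apparent toxicity, parasitemia and survival. Parasitemia suppression is expressed against mean vehicle-control parasitemia set as 100%, and cure is the number cured per 5 mice.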

Mus musculus [13] = assay: Toxicity in mouse infected with Plasmodium berghei assessed as host survival at 3.3 mg/kg, po administered QD for 3 days measured on day 28; assay type: organism-based; design: dose 3.3 mg/kg, route oral; details: in vivo, 72 h
Plasmodium berghei [14] = assay: Antimalarial activity against Plasmodium berghei infected in mouse assessed as suppression in parasitemia at 30 mg/kg, po administered QD for 3 days measured on day 5 relative to control; assay type: functional; outline: as §3
Plasmodium falciparum [15] = assay: Ratio of chloroquine IC50 to compound IC50 for chloroquine-sensitive Plasmodium falciparum D6; assay type: functional
Mus musculus [16] = assay: Toxicity in mouse infected with Plasmodium berghei assessed as host survival at 10 mg/kg, po administered QD for 3 days measured on day 28; assay type: organism-based; design: dose 10 mg/kg, route oral; details: in vivo, 72 h
Mus musculus [17] = assay: Toxicity in mouse infected with Plasmodium berghei assessed as host survival at 30 mg/kg, po administered QD for 3 days measured on day 28; assay type: organism-based; design: dose 30 mg/kg, route oral; details: in vivo, 72 h
Plasmodium berghei [18] = assay: Antimalarial activity against Plasmodium berghei infected in mouse assessed as suppression in parasitemia at 10 mg/kg, po administered QD for 3 days measured on day 7 relative to control; assay type: functional; outline: as §3
Plasmodium berghei [19] = assay: Antimalarial activity Plasmodium berghei infected in mouse assessed as mean survival time at 10 mg/kg, po administered QD for 3 days (reference value: 15.2 days); assay type: functional
Plasmodium berghei [20] = assay: Antimalarial activity Plasmodium berghei infected in mouse assessed as mean survival time at 3.3 mg/kg, po administered QD for 3 days (reference value: 15.2 days); assay type: functional
Plasmodium falciparum [21] = assay: Ratio of artemesin IC50 to compound IC50 for chloroquine-sensitive Plasmodium falciparum D6; assay type: functional
Plasmodium berghei [22] = assay: Antimalarial activity Plasmodium berghei infected in mouse assessed as cure from infection at 30 mg/kg, po administered QD for 3 days measured on day 28; assay type: functional; outline: as §3
Plasmodium berghei [23] = assay: Antimalarial activity against Plasmodium berghei infected in mouse assessed as suppression in parasitemia at 3.3 mg/kg, po administered QD for 3 days measured on day 5 relative to control; assay type: functional; outline: as §3
Plasmodium berghei [24] = assay: Antimalarial activity Plasmodium berghei infected in mouse assessed as cure from infection at 3.3 mg/kg, po administered QD for 3 days measured on day 28; assay type: functional, organism-based; design: dose 3.3 mg/kg; outline: as §3
Plasmodium berghei [25] = assay: Antimalarial activity against Plasmodium berghei infected in mouse assessed as suppression in parasitemia at 10 mg/kg, po administered QD for 3 days measured on day 5 relative to control; assay type: functional; outline: as §3
Plasmodium berghei [26] = assay: Antimalarial activity against Plasmodium berghei infected in mouse assessed as suppression in parasitemia at 3.3 mg/kg, po administered QD for 3 days measured on day 7 relative to control; assay type: functional; outline: as §3
Plasmodium berghei [27] = assay: Antimalarial activity Plasmodium berghei infected in mouse assessed as cure from infection at 10 mg/kg, po administered QD for 3 days measured on day 28; assay type: functional, organism-based; design: dose 10 mg/kg; outline: as §3
Plasmodium berghei [28] = assay: Antimalarial activity Plasmodium berghei infected in mouse assessed as mean survival time at 30 mg/kg, po administered QD for 3 days (reference value: 15.2 days); assay type: functional

SMILES	IC50 (Plasmodium falciparum [1]) [nM]	IC50 (Vero [2]) [nM]	IC50 (HepG2 [3]) [nM]	IC50 (Plasmodium falciparum [4]) [nM]	IC50 [5] [nM]	selectivity ratio [6]	selectivity ratio [7]	Ratio IC50 (Plasmodium falciparum [8])	Activity (HepG2 [9])	Activity (Vero [10])	Activity [11]	further results
Cc1cc(Cl)nc(NCCNc2ccnc3cc(Cl)ccc23)n1	810	43000	43000	210	42300	53.1	205					
CCN1CCN(c2nc(C)cc(NCCCCNc3ccnc4cc(Cl)ccc34)n2)CC1	20	32400	15400	20	10700	1620	1620	6				
Cc1cc(NCCCCNc2ccnc3cc(Cl)ccc23)nc(Cl)n1	680			120		> 88	> 500		Non-toxic	Non-toxic	Non-toxic	
Cc1cc(Cl)nc(NCCCCNc2ccnc3cc(Cl)ccc23)n1	640		46400	170		> 94	> 353			Non-toxic	Non-toxic	
CCN1CCN(c2nc(C)cc(NCCCNc3ccnc4cc(Cl)ccc34)n2)CC1	60			6		> 1000	> 10000	6	Non-toxic	Non-toxic	Non-toxic	Activity (Plasmodium berghei [12]): 100%; Activity (Mus musculus [13]): Toxic; Activity (Plasmodium berghei [14]): 100%; Ratio IC50 (Plasmodium falciparum [15]): 6; Activity (Mus musculus [16]): Toxic; Activity (Mus musculus [17]): Non-toxic; Activity (Plasmodium berghei [18]): 27.1%; MST (Plasmodium berghei [19]): 15.2 days; MST (Plasmodium berghei [20]): 20.2 days; Ratio IC50 (Plasmodium falciparum [21]): 2; Activity (Plasmodium berghei [22]): 20%; Activity (Plasmodium berghei [23]): 20.1%; Activity (Plasmodium berghei [24]): inactive; Activity (Plasmodium berghei [25]): 73.9%; Activity (Plasmodium berghei [26]): 19.1%; Activity (Plasmodium berghei [27]): inactive; MST (Plasmodium berghei [28]): 27.2 days
Cc1cc(NCCCCCCNc2ccnc3cc(Cl)ccc23)nc(N2CCOCC2)n1	140	15100	6400	30	11100	107	503					
Cc1cc(Cl)nc(NCCCCCCNc2ccnc3cc(Cl)ccc23)n1	580	49400	8100	140	24000	85.2	353					
Cc1cc(NCCCCNc2ccnc3cc(Cl)ccc23)nc(N2CCN(C)CC2)n1	20		29500	20	34600	> 3000	> 3000	6		Non-toxic		
Cc1cc(NCCNc2ccnc3cc(Cl)ccc23)nc(N2CCN(C)CC2)n1	30			5		> 2000	> 12000	6	Non-toxic	Non-toxic	Non-toxic	Activity (Plasmodium berghei [12]): 100%; Activity (Mus musculus [13]): Toxic; Activity (Plasmodium berghei [14]): 100%; Ratio IC50 (Plasmodium falciparum [15]): 6; Activity (Mus musculus [16]): Toxic; Activity (Mus musculus [17]): Non-toxic; Activity (Plasmodium berghei [18]): 2%; MST (Plasmodium berghei [19]): 21.4 days; MST (Plasmodium berghei [20]): 19.2 days; Ratio IC50 (Plasmodium falciparum [21]): 2; Activity (Plasmodium berghei [22]): 80%; Activity (Plasmodium berghei [23]): 23.5%; Activity (Plasmodium berghei [24]): inactive; Activity (Plasmodium berghei [25]): 97%; Activity (Plasmodium berghei [26]): 35.2%; Activity (Plasmodium berghei [27]): inactive; MST (Plasmodium berghei [28]): 28 days
Cc1cc(NCCCNc2ccnc3cc(Cl)ccc23)nc(Cl)n1	700			330		> 85	> 184		Non-toxic	Non-toxic	Non-toxic	
Cc1cc(Cl)nc(NCCCNc2ccnc3cc(Cl)ccc23)n1	1170			240		> 51.3	> 250		Non-toxic	Non-toxic	Non-toxic	
Cc1cc(NCCNc2ccnc3cc(Cl)ccc23)nc(N2CCOCC2)n1	140			20		> 444	> 3000		Non-toxic	Non-toxic	Non-toxic	
Cc1cc(NCCCNc2ccnc3cc(Cl)ccc23)nc(N2CCOCC2)n1	50		26200	20	35700	> 1200	> 3000	6		Non-toxic		
COc1cccc2c1C(=O)c1c(O)c3c(c(O)c1C2=O)C[C@@](O)(C(=O)CO)C[C@@H]3O[C@H]1C[C@H](N)[C@H](O)[C@H](C)O1 [DOXORUBICIN]		8600	1000		1050							
Cc1cc(NCCCCCCNc2ccnc3cc(Cl)ccc23)nc(N2CCCCC2)n1	100	8800	6400	60	6300	88	146					
Cc1cc(NCCNc2ccnc3cc(Cl)ccc23)nc(Cl)n1	500			160		> 120	> 370		Non-toxic	Non-toxic	Non-toxic	
Cc1cc(NCCCNc2ccnc3cc(Cl)ccc23)nc(N2CCN(C)CC2)n1	60		26700	7	34600	> 1000	> 8570	6		Non-toxic		Ratio IC50 (Plasmodium falciparum [15]): 6; Ratio IC50 (Plasmodium falciparum [21]): 2
Cc1cc(NCCCCNc2ccnc3cc(Cl)ccc23)nc(N2CCCCC2)n1	90			20		> 666	> 3000	6	Non-toxic	Non-toxic	Non-toxic	
Cc1cc(NCCCNc2ccnc3cc(Cl)ccc23)nc(N2CCCCC2)n1	210			20		> 285	> 3000		Non-toxic	Non-toxic	Non-toxic	
Cc1cc(NCCCCCCNc2ccnc3cc(Cl)ccc23)nc(Cl)n1	540	32700	9100	440	15800	60.6	74.3					
C[C@@H]1CC[C@H]2[C@@H](C)C(=O)O[C@@H]3O[C@@]4(C)CC[C@@H]1[C@]32OO4 [ARTEMISININ]									Non-toxic	Non-toxic	Non-toxic	
Cc1cc(NCCCCCCNc2ccnc3cc(Cl)ccc23)nc(N2CCN(C)CC2)n1	16	10400	6300	7	7200	650	1480	6				Ratio IC50 (Plasmodium falciparum [15]): 6; Ratio IC50 (Plasmodium falciparum [21]): 2

— ChEMBL document CHEMBL2086283, “Novel 4-aminoquinoline-pyrimidine based hybrids with improved in vitro and in vivo antimalarial activity” (ACS Med Chem Lett, 2012)
